Values after ≈ are worked out from the molar mass of the structure shown.
Key:
Pseudomonas aeruginosa = test: Antibacterial activity against Pseudomonas aeruginosa PAO1 after 24 hrs by microdilution method; format: functional; conditions: PAO1, 24 h
Method in brief: (§1)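 Broth microdilution in Mueller-Hinton broth with 0.85% NaCl, inoculum about 10^5 CFU per 100 μL. Compounds diluted from 25.6 mg/mL stocks in water to 2-fold series, final 0.062–128 μg/mL. […] Three independent determinations.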

[1] = Inhibition of Escherichia coli DNA topoisomerase 4 subunit ParC/DNA topoisomerase 4 subunit ParE-mediated decatenation of kDNA by densitometry
Method in brief: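 Purchased E. coli topoIV kit enzyme, one unit with 200 ng kDNA, 37 °C, 30 min. Buffer: 50 mM HEPES-KOH pH 7.6, 5 mM magnesium acetate, 100 mM potassium glutamate, 10 mM DTT, 1 mM ATP, 40% glycerol. Gel on 1.0% agarose in TAE. IC50 of decatenation from densitometry by interpolation equation, at least three determinations.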

Enterococcus [2] = test: Antibacterial activity against vancomycin resistant Enterococcus NCTC 12201 after 24 hrs by microdilution method; format: functional; conditions: NCTC 12201, 24 h
Method in brief: (§2)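 Broth microdilution in Mueller-Hinton broth with 0.85% NaCl, inoculum about 10^5 CFU per 100 μL. Compounds were diluted in water from 25.6 mg/mL stocks to final 2-fold series of 0.062–128 μg/mL. Plates were incubated 24 h at 35 °C. MIC was the lowest concentration at which all triplicate wells were clear, from three independent determinations.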

Staphylococcus aureus [3] = test: Antibacterial activity against methicillin-resistant Staphylococcus aureus N315 after 24 hrs by microdilution method; format: functional; conditions: N315, 24 h; method in brief: as §2
[4] = Inhibition of Staphylococcus aureus DNA Topoisomerase 4-mediated decatenation of kDNA after 30 mins by densitometry
Method in brief: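 Purchased S. aureus topoIV, one unit with 200 ng kDNA, 37 °C, 30 min. Products resolved on 1.0% agarose in TAE. IC50 of decatenation from densitometry by interpolation equation, at least three determinations.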

Staphylococcus aureus [5] = test: Antibacterial activity against methicillin-resistant Staphylococcus aureus OM481 after 24 hrs by microdilution method; format: functional; conditions: OM481, 24 h; method in brief: as §2
Staphylococcus aureus [6] = test: Antibacterial activity against methicillin-resistant Staphylococcus aureus COL after 24 hrs by microdilution method; format: functional; method in brief: as §2
Streptococcus pneumoniae = test: Antibacterial activity against Streptococcus pneumoniae R6 after 24 hrs by microdilution method; format: functional; conditions: R6, 24 h; method in brief: as §1
Staphylococcus aureus [7] = test: Antibacterial activity against vancomycin-intermediate Staphylococcus aureus Mu50 after 24 hrs by microdilution method; format: functional; conditions: Mu50, 24 h; method in brief: as §2
Staphylococcus aureus [8] = test: Antibacterial activity against methicillin-susceptible Staphylococcus aureus 209P after 24 hrs by microdilution method; format: functional; method in brief: as §2
Staphylococcus aureus [9] = test: Antibacterial activity against methicillin-resistant Staphylococcus aureus OM584 after 24 hrs by microdilution method; format: functional; conditions: OM584, 24 h; method in brief: as §2
[10] = Inhibition of Escherichia coli DNA gyrase assessed as inhibition of pBR322 supercoiling by densitometry
Method in brief: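 One unit of E. coli gyrase with 0.5 μg relaxed pBR322 DNA, 37 °C, 30 min. Stopped with sucrose/EDTA dye, run on 1.0% agarose in TAE. IC50 from densitometry via log-interpolation equation.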

Enterococcus [11] = test: Antibacterial activity against vancomycin resistant Enterococcus FN-1 after 24 hrs by microdilution method; format: functional; conditions: FN-1, 24 h; method in brief: as §2
Escherichia coli = test: Antibacterial activity against Escherichia coli K-12 after 24 hrs by microdilution method; format: functional; conditions: K-12, 24 h; method in brief: as §1
Mus musculus [12] = test: Toxicity in mouse at 10 mg/kg, iv administered for 4 days measured after 14 days; format: organism-based; set-up: dose 10 mg/kg, route intravenous; conditions: in vivo, 336 h
Mus musculus [13] = test: Toxicity in mouse at 100 mg/kg, iv administered for 4 days assessed as transient seizure like reaction measured after 1 day of compound administration; format: organism-based; set-up: dose 100 mg/kg, route intravenous; conditions: in vivo, 24 h
Mus musculus [14] = test: Toxicity in mouse at 50 mg/kg, iv administered for 4 days measured after 14 days; format: organism-based; set-up: dose 50 mg/kg, route intravenous; conditions: in vivo, 336 h
[15] = Intestinal absorption in Wistar rat at 1 mg/mL, injected into small intestine, measured after 1 hr by UV-spectrophotometric analysis; conditions: in situ, intestinal injection
Mus musculus [16] = test: Toxicity in mouse at 100 mg/kg, iv administered for 4 days assessed as transient seizure like reaction measured after 10 mins of compound administration; format: organism-based; set-up: dose 100 mg/kg, route intravenous; conditions: in vivo
Mus musculus [17] = test: Toxicity in iv dosed mouse assessed as incidence of mortality measured 14 days post dose; format: organism-based; conditions: in vivo, 336 h
Method in brief: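 Male mice (n = 4), 15–30 g, given water only for 12 h beforehand. Dosed intravenously by tail vein in 50% PEG in saline at 10, 50 or 100 mg/kg/day for 4 days (total dose volume 20 mL/kg). Weight gain, mobility and mortality were observed up to 14 days.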

[18] = Ratio IC50 for Escherichia coli DNA topoisomerase 4 ParC/DNA topoisomerase 4 subunit ParE-mediated decatenation of kDNA to IC50 for Staphylococcus aureus DNA topoisomerase 4 subunit B-mediated decatenation of kDNA

Row | SMILES | MIC (Pseudomonas aeruginosa) | IC50 [1] | MIC (Enterococcus [2]) | MIC (Staphylococcus aureus [3]) | IC50 [4] | MIC (Staphylococcus aureus [5]) | MIC (Staphylococcus aureus [6]) | MIC (Streptococcus pneumoniae) | MIC (Staphylococcus aureus [7]) | MIC (Staphylococcus aureus [8]) | MIC (Staphylococcus aureus [9]) | IC50 [10] | MIC (Enterococcus [11]) | MIC (Escherichia coli) | further results
1 | Cc1ccc(CC(=O)OC[C@H]2O[C@@H](Oc3c(-c4ccc(O)c(O)c4)oc4cc(O)cc(O)c4c3=O)[C@H](OC(=O)Cc3ccc(C)cc3)[C@@H](O)[C@H]2O)cc1 | > 128 µg/mL | 10.5 µM | 4 µg/mL (≈ 5.49 µM) | 8 µg/mL (≈ 11 µM) | 2.69 µM | 2 µg/mL (≈ 2.74 µM) | 16 µg/mL (≈ 22 µM) | 2 µg/mL (≈ 2.74 µM) | 4 µg/mL (≈ 5.49 µM) | 4 µg/mL (≈ 5.49 µM) | 2 µg/mL (≈ 2.74 µM) | 2.21 µM | 8 µg/mL (≈ 11 µM) | > 128 µg/mL | –
2 | O=C(CCc1ccc(O)cc1)OC[C@H]1O[C@@H](Oc2c(-c3ccc(O)c(O)c3)oc3cc(O)cc(O)c3c2=O)[C@H](OC(=O)CCc2ccc(O)cc2)[C@@H](O)[C@H]1O | > 128 µg/mL | 10.9 µM | 4 µg/mL (≈ 5.26 µM) | 2 µg/mL (≈ 2.63 µM) | 1.59 µM | 1 µg/mL (≈ 1.31 µM) | 4 µg/mL (≈ 5.26 µM) | 4 µg/mL (≈ 5.26 µM) | 2 µg/mL (≈ 2.63 µM) | 2 µg/mL (≈ 2.63 µM) | 1 µg/mL (≈ 1.31 µM) | 2.39 µM | 4 µg/mL (≈ 5.26 µM) | > 128 µg/mL | –
3 | CCOc1ccc(CCC(=O)OC[C@H]2O[C@@H](Oc3c(-c4ccc(O)c(O)c4)oc4cc(O)cc(O)c4c3=O)[C@H](OC(=O)CCc3ccc(OCC)cc3)[C@@H](O)[C@H]2O)cc1 | > 128 µg/mL | > 12 µM | 16 µg/mL (≈ 19.6 µM) | 2 µg/mL (≈ 2.45 µM) | 2.99 µM | 4 µg/mL (≈ 4.9 µM) | 8 µg/mL (≈ 9.79 µM) | 8 µg/mL (≈ 9.79 µM) | 8 µg/mL (≈ 9.79 µM) | 8 µg/mL (≈ 9.79 µM) | 4 µg/mL (≈ 4.9 µM) | 5.39 µM | 16 µg/mL (≈ 19.6 µM) | > 128 µg/mL | –
4 | O=C(CCCCc1ccc(F)cc1)OC[C@H]1O[C@@H](Oc2c(-c3ccc(O)c(O)c3)oc3cc(O)cc(O)c3c2=O)[C@H](OC(=O)CCCCc2ccc(F)cc2)[C@@H](O)[C@H]1O | > 128 µg/mL | > 12 µM | 16 µg/mL (≈ 19.5 µM) | 2 µg/mL (≈ 2.44 µM) | 4.05 µM | 4 µg/mL (≈ 4.87 µM) | 16 µg/mL (≈ 19.5 µM) | 8 µg/mL (≈ 9.75 µM) | 16 µg/mL (≈ 19.5 µM) | 4 µg/mL (≈ 4.87 µM) | 4 µg/mL (≈ 4.87 µM) | 5.02 µM | 16 µg/mL (≈ 19.5 µM) | > 128 µg/mL | –
5 | O=C(CCc1ccc(F)cc1)OC[C@H]1O[C@@H](Oc2c(-c3ccc(O)c(O)c3)oc3cc(O)cc(O)c3c2=O)[C@H](OC(=O)CCc2ccc(F)cc2)[C@@H](O)[C@H]1O | > 128 µg/mL | 9.16 µM | 0.25 µg/mL (≈ 0.327 µM) | 0.13 µg/mL (≈ 0.17 µM) | 0.22 µM | 0.13 µg/mL (≈ 0.17 µM) | 0.5 µg/mL (≈ 0.654 µM) | 0.13 µg/mL (≈ 0.17 µM) | 0.5 µg/mL (≈ 0.654 µM) | 0.13 µg/mL (≈ 0.17 µM) | 0.13 µg/mL (≈ 0.17 µM) | 0.78 µM | 0.25 µg/mL (≈ 0.327 µM) | > 128 µg/mL | Activity (Mus musculus [12]): Non-toxic; Activity (Mus musculus [13]): Non-toxic; Activity (Mus musculus [14]): Non-toxic; Fa at 1 h [15]: 76.6%; Activity (Mus musculus [16]): Toxic; Activity (Mus musculus [17]): Non-toxic; Ratio IC50 [18]: 40
6 | O=c1c(O[C@@H]2O[C@H](CO)[C@H](O)[C@H](O)[C@H]2O)c(-c2ccc(O)c(O)c2)oc2cc(O[C@@H]3O[C@H](CO)[C@H](O)[C@H](O)[C@H]3O)cc(O)c12 | 32 µg/mL (≈ 51.1 µM) | 5.34 µM | > 128 µg/mL | > 128 µg/mL | 0.2 µM | > 128 µg/mL | > 128 µg/mL | > 128 µg/mL | > 128 µg/mL | > 128 µg/mL | > 128 µg/mL | 0.26 µM | > 128 µg/mL | 32 µg/mL (≈ 51.1 µM) | –
7 | O=C(CCc1ccc(F)cc1)OC[C@H]1O[C@@H](Oc2c(-c3ccc(O)c(O)c3)oc3cc(O)cc(O)c3c2=O)[C@H](O)[C@@H](O)[C@H]1O | > 128 µg/mL | 11.5 µM | 16 µg/mL (≈ 26 µM) | 16 µg/mL (≈ 26 µM) | 2.99 µM | 16 µg/mL (≈ 26 µM) | 32 µg/mL (≈ 52.1 µM) | 32 µg/mL (≈ 52.1 µM) | 32 µg/mL (≈ 52.1 µM) | 16 µg/mL (≈ 26 µM) | 16 µg/mL (≈ 26 µM) | 1.4 µM | 16 µg/mL (≈ 26 µM) | > 128 µg/mL | –
